From ChEMBL document CHEMBL6127150, “Discovery of PARP1-Sparing Inhibitors for Protein ADP-Ribosylation” (ACS Med Chem Lett, 2024)
The source made the active and inactive calls. No cut-off for these calls is given here.

Legend:
[1] = target: Poly [ADP-ribose] polymerase 1 (Homo sapiens) (UniProt P09874); test: Inhibition of human full-length PARP1 expressed in bacterial expression system assessed as reduction in enzyme mediated autoPARylation at 100 uM using NAD+ as substrate preincubated for 30 mins followed by substrate addition and measured after 2 hrs by immunoblot analysis; details: time 2.5 hrs
Summary of the method: (§1)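 Full-length human PARP1 or PARP2, expressed recombinantly in and purified from bacteria, auto-PARylated without or with 100 μM compound. Read-out was immunoblot with an anti-PAR antibody. Loading control was anti-His₆ for PARP1 and anti-PARP2 antibody for PARP2. Signal was quantified by densitometry normalized to the loading control, with significance testing.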

[2] = target: T1, Poly [ADP-ribose] polymerase 2 (Homo sapiens, UniProt Q9UGN5); test: Inhibition of human full-length PARP2 expressed in bacterial expression system assessed as reduction in enzyme mediated autoPARylation at 100 uM using NAD+ as substrate preincubated for 30 mins followed by substrate addition and measured after 2 hrs by immunoblot analysis; details: time 2.5 hrs; summary of the method: as §1
[3] = target: T2, Poly [ADP-ribose] polymerase tankyrase-1 (Homo sapiens) (UniProt O95271); test: Inhibition of human PARP5a catalytic domain expressed in bacterial expression system assessed as reduction in enzyme mediated autoPARylation at 100 uM using NAD+ as substrate measured after 2 hrs by immunoblot analysis
T2 sequence (whole entry): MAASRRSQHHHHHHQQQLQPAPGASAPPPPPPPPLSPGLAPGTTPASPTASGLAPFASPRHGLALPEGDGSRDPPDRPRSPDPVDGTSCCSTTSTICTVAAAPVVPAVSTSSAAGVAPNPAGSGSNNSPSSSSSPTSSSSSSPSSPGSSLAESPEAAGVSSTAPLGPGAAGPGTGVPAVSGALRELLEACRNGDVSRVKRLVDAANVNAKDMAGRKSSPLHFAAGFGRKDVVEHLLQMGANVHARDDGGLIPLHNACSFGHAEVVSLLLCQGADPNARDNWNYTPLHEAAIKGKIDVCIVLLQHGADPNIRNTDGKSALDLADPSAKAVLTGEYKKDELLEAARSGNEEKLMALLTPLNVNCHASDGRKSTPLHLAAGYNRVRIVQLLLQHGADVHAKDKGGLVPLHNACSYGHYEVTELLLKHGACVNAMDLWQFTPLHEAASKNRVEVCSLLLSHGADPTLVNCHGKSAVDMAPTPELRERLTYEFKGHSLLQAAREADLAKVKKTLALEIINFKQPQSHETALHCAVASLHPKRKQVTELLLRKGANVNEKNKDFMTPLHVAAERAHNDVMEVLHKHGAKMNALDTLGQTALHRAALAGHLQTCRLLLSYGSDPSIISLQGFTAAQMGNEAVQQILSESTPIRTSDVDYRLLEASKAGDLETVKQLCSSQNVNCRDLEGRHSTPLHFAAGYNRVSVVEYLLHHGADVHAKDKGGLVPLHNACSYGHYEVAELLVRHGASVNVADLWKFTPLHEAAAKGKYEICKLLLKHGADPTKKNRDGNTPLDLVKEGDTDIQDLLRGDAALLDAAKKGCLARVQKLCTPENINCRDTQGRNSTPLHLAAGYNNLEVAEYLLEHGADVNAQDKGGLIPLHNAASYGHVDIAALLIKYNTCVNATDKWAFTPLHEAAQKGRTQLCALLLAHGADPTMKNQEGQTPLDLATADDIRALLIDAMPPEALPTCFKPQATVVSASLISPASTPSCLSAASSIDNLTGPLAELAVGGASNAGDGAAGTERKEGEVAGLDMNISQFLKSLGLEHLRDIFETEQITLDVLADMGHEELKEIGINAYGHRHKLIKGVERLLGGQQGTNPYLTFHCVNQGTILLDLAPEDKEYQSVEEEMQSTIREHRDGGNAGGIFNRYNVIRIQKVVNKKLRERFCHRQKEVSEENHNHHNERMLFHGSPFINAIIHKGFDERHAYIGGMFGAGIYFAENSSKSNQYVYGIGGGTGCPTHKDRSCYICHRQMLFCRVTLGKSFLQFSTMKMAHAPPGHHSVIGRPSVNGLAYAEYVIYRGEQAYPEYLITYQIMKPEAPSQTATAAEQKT
Summary of the method: (§2)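 Catalytic domains of human PARP5a (PARylation) and PARP10 (MARylation), bacterially expressed and purified, were auto-ADP-ribosylated with NAD⁺ without or with 100 μM compound. Detection was by immunoblot using the AF1521 macrodomain pan-ADPr binding reagent, with anti-His₆ loading control. Densitometry was normalized to the loading control.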

[4] = target: T3, Protein mono-ADP-ribosyltransferase PARP10 (Homo sapiens) (UniProt Q53GL7); test: Inhibition of human PARP10 catalytic domain expressed in bacterial expression system assessed as reduction in enzyme mediated autoPARylation at 100 uM using NAD+ as substrate measured after 2 hrs by immunoblot analysis; summary of the method: as §2
T3 sequence (whole entry): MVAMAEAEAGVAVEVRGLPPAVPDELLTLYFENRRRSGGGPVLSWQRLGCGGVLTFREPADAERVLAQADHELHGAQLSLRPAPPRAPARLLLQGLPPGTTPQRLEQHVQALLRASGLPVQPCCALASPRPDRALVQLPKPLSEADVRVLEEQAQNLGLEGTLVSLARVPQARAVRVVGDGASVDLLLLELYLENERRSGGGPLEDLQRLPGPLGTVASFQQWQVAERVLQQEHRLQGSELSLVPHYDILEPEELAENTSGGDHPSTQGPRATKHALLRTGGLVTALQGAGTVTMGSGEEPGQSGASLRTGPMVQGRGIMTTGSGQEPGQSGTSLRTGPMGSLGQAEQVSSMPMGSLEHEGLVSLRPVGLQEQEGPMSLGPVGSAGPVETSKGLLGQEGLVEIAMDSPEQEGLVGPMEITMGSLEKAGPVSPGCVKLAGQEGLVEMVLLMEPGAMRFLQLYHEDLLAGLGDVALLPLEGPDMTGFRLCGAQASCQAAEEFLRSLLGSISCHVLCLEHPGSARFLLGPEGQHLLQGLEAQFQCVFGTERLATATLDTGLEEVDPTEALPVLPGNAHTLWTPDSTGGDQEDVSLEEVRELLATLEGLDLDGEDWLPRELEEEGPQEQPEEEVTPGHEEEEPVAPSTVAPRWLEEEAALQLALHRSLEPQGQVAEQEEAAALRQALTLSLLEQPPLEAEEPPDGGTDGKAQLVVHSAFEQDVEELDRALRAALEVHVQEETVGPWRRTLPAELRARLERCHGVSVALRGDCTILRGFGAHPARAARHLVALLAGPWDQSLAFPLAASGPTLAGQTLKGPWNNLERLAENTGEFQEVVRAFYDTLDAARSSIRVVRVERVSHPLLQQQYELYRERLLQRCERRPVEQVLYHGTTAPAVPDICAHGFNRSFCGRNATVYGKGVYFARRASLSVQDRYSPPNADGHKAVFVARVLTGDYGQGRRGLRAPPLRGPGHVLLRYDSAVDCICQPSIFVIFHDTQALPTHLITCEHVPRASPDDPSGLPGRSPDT

HAP1 [5] = test: Inhibition of PARP in human HAP1 cell lysates assessed as reduction in protein ADP-ribosylation at 100 uM using NAD+ as substrate measured after 2 hrs by immunoblot analysis; type: subcellular
Summary of the method: (§3)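 HAP1 or HAP1/PARP1-KO cell lysates were ADP-ribosylated without or with 100 μM compound. Protein ADP-ribosylation was detected by immunoblot with the AF1521 macrodomain pan-ADPr binding reagent, with anti-GAPDH as loading control. Densitometric signal was normalized to loading control and tested for significance.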

HAP1 [6] = test: Inhibition of PARP in human HAP1 PARP1-KO cell lysates assessed as reduction in protein ADP-ribosylation at 100 uM using NAD+ as substrate measured after 2 hrs by immunoblot analysis; type: subcellular; summary of the method: as §3
[7] = target: T4, Protein mono-ADP-ribosyltransferase PARP10 (Homo sapiens, UniProt Q53GL7); test: Inhibition of human PARP10 catalytic domain expressed in bacterial expression system assessed as reduction in enzyme mediated autoPARylation using NAD+ as substrate measured after 2 hrs by immunoblot analysis
T4 sequence (Q53GL7 whole entry): T3 sequence (whole entry)

[8] = target: T1, Poly [ADP-ribose] polymerase 2; test: Inhibition of human full-length PARP2 expressed in bacterial expression system assessed as reduction in enzyme mediated autoPARylation using NAD+ as substrate preincubated for 30 mins followed by substrate addition and measured after 2 hrs by immunoblot analysis

Poly [ADP-ribose] polymerase 1 (Homo sapiens), sequence (P09874 whole entry): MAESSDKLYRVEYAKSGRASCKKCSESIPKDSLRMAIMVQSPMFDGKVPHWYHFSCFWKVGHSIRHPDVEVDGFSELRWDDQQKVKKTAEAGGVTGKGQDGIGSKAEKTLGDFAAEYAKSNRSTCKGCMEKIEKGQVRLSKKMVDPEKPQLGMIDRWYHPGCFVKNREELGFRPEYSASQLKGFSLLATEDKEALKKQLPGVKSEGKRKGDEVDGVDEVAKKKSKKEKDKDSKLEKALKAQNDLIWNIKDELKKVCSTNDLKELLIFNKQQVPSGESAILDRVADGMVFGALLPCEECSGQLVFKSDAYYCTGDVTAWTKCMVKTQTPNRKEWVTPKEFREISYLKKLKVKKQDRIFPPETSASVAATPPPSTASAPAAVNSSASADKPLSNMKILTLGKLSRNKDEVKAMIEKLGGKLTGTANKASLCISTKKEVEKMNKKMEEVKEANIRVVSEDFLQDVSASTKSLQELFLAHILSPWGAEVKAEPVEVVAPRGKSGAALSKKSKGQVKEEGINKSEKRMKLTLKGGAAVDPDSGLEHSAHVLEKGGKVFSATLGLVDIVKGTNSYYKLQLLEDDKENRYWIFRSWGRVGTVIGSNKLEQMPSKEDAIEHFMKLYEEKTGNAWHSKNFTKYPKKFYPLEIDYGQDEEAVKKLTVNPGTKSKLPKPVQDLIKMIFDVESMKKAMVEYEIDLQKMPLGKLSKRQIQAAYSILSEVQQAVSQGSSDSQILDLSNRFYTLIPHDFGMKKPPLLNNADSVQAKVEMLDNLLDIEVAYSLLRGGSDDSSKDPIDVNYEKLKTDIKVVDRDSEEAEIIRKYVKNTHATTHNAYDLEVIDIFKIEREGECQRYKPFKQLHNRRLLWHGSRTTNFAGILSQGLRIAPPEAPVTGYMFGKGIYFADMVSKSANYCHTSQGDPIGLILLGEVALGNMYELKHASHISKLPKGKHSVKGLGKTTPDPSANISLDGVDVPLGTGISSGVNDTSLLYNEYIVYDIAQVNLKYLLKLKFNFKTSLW
T1 sequence (Q9UGN5 whole entry, the tested form may be a part): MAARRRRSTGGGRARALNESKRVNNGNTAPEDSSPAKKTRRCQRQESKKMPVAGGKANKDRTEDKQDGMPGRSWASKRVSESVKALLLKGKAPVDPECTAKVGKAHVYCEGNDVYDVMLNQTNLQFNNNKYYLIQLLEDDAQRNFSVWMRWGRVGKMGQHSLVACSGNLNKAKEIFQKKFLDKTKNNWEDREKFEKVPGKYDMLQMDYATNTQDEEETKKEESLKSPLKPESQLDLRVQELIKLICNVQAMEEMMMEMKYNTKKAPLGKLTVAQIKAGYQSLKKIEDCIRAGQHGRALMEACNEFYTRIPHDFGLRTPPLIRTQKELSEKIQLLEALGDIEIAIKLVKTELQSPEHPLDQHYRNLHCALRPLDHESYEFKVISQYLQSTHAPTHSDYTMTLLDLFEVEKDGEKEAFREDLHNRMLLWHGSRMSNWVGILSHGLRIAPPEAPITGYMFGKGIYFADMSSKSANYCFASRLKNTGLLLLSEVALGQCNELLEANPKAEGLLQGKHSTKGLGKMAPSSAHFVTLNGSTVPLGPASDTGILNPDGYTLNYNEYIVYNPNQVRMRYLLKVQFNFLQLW

inhibition [1] | inhibition [2] | inhibition [3] | inhibition [4] | inhibition (HAP1 [5]) | inhibition (HAP1 [6]) | IC50 [7] | IC50 [8] | Compound
inactive | Active | Active | Active | Active | Active | 39.4 µM | 50.1 µM | CC(=O)c1cc(COc2ccccc2C(N)=O)ccc1F
– | – | – | – | Active | Active | – | – | O=C(c1cc(Cc2n[nH]c(=O)c3ccccc23)ccc1F)N1CCN(C(=O)C2CC2)CC1
inactive | – | – | – | – | – | – | – | CC(=O)c1cccc(C(=O)Nc2ccccc2C(N)=O)c1
inactive | Active | Active | Active | Active | Active | 48.3 µM | 59.7 µM | CC(=O)c1cccc(CCOc2ccccc2C(N)=O)c1
– | Active | – | – | – | – | – | – | CC(=O)c1cccc([C@@H](C)Oc2ccccc2C(N)=O)c1
inactive | Active | Active | Active | Active | Active | 15.3 µM | 102 µM | CC(=O)c1cccc(COc2ccccc2C(N)=O)c1
– | Active | – | – | – | – | – | – | CC(=O)c1cccc(CCCOc2ccccc2C(N)=O)c1
– | Active | – | – | – | – | – | – | CC(=O)c1cccc([C@H](C)Oc2ccccc2C(N)=O)c1
inactive | – | – | – | – | – | – | – | CC(=O)c1cccc(CNc2ccccc2C(N)=O)c1
inactive | Active | Active | Active | Active | Active | 36.9 µM | 51.5 µM | CC(=O)c1cccc(CCOc2ccc(F)cc2C(N)=O)c1
